These results are taken from ChEMBL document CHEMBL1152347, “A selective account of effective paradigms and significant outcomes in the discovery of inspirational marine natural products” (J Nat Prod, 2009).

Data set [1] deals with Methionine aminopeptidase 2 (Homo sapiens, UniProt P50579). Briefly: Inhibition of methionine aminopeptidase 2.
Data set [2] concerns HCT-116. Briefly: Cytotoxicity against human HCT116 xenografted in SCID mouse at 25 mg/kg/day, iv administered as bolus dose from 3 days after tumor implantation for 5 days measured on day 11 relative to control. Type of data set: functional. In a few lines: (§1)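 SCID mice implanted with HCT-116 tumour cells, dosed iv as a bolus daily for 5 days starting 3 days after inoculation and followed to day 30. Tumour response read as %T/C against untreated controls; body weights tracked over the 30 days and compared with untreated controls.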
(In general: In xenograft studies the graft and the host belong to different species.)

Data set [3] deals with Mus musculus. Briefly: Toxicity in human HCT116 xenografted SCID mouse assessed as increase in body weight at 12.3 mg/kg/day, iv administered as bolus dose from 3 days after tumor implantation for 5 days measured after 30 days. Type of data set: organism-based. To be noted: in vivo, 720 h. The arrangement: route intravenous. The gist of the method: as §1
A further data set concerns KB. In words: Cytotoxicity against human KB cells. Type of data set: functional, cell-based.
In data set [4] the test system is Mus musculus. Briefly: Toxicity in human HCT116 xenografted SCID mouse assessed as increase in body weight at 25 mg/kg/day, iv administered as bolus dose from 3 days after tumor implantation for 5 days measured after 30 days. In kind it is organism-based. To be noted: in vivo, 720 h. Further details: route intravenous; call rule not given here. The gist of the method: as §1
The test system of data set [5] is HCT-116. Briefly: Cytotoxicity against human HCT116 xenografted in SCID mouse at 12.3 mg/kg/day, iv administered as bolus dose from 3 days after tumor implantation for 5 days measured on day 9 relative to control. Type of data set: functional. The gist of the method: as §1
For a further data set, the system named is MDA-MB-435. In words: Cytotoxicity against human MDA-MB-435 cells. Type of data set: functional, cell-based. Particulars: for CC50: read-out: LC50 (the source's name).
Data set [6] has as its target Methionine aminopeptidase 1 (Homo sapiens, UniProt P53582). Briefly: Inhibition of methionine aminopeptidase 1.
The next data set deals with PC-3. Briefly: Cytotoxicity against human PC3 cells. Type of data set: functional, cell-based.
The test system of data set [7] is HCT-116. In words: Anticancer activity against human HCT116 xenografted in SCID mouse at 31 ug/mouse dosed as bolus dose after 23 days relative to control. In kind it is functional. In a few lines:
(§2)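 Bolus injection into SCID mice bearing HCT-116 tumours at 125, 62 or 31 μg/mouse; tumour growth read as %T/C against controls at 23 days.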

Data set [8] deals with Mus musculus. Briefly: Toxicity in human HCT116 xenografted SCID mouse at 125 ug/mouse dosed as bolus dose after 23 days. Type of data set: organism-based. Particulars: in vivo, 552 h. In a few lines: as §2
Data set [9] has as its system HCT-116. In words: Anticancer activity against human HCT116 xenografted in SCID mouse at 62 ug/mouse dosed as bolus dose after 23 days relative to control. In kind it is functional. The gist of the method:
as §2

Data set [10] has as its system HCT-116. In words: Cytotoxicity against human HCT116 cells assessed as cell kill at >=2 ng/mL after 24 hrs by clonogenic assay. In kind it is functional. The gist of the method: (§3)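 Clonogenic dose-response on HCT-116 cells with exposures of 2, 24 and 168 h; the value is the concentration giving 90% cell kill at each exposure time.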
The subject of data set [11] is HCT-116. Briefly: Cytotoxicity against human HCT116 cells assessed as cell kill at >=3 ng/mL after 2 hrs by clonogenic assay. In kind it is functional. In a few lines:
as §3

For the next data set, the system named is MCF7. In words: Growth inhibition of human MCF7 cells. Type of data set: functional.
The nature of data set [12]: Toxicity in SCID mouse assessed as maximum tolerated dose. In kind it is organism-based. Particulars: in vivo.
Data set [13] relates to HCT-116. In words: Cytotoxicity against human HCT116 cells assessed as cell kill at >=20 pg/mL after 168 hrs by clonogenic assay. Type of data set: functional. In a few lines:
as §3

Data set [14] deals with HCT-116. Briefly: Cytotoxicity against human HCT116 cells after 24 hrs by clonogenic assay. In kind it is functional. In a few lines: as §3
Data set [15] relates to HCT-116. Briefly: Cytotoxicity against human HCT116 cells. Type of data set: functional, cell-based. The gist of the method:
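HCT-116 cells in liquid culture; IC50 from two determinations, reported as their median.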

The test system of data set [16] is HCT-116. Briefly: Cytotoxicity against human HCT116 cells after 2 hrs by clonogenic assay. In kind it is functional. In a few lines:
as §3

SMILES strings stand for the structures. ≈ marks a conversion by molar mass, not a printed value.

Methionine aminopeptidase 2, sequence (P50579 whole entry): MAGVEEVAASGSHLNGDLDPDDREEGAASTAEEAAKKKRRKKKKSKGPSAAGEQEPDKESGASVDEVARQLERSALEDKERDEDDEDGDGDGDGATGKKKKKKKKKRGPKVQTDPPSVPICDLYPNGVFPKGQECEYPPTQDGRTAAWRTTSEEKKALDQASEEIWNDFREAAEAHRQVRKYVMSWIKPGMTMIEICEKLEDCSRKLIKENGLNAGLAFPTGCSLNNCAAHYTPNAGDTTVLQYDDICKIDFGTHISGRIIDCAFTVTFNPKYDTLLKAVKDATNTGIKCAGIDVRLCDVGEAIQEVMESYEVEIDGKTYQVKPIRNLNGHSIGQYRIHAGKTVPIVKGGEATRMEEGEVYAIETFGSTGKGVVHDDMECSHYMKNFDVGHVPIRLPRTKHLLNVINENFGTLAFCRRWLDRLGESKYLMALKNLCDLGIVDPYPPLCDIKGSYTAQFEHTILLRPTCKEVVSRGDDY

The IC50 is the concentration needed to halve the response being measured. Lower therefore signals greater potency in that assay. In the case of `CC(C)(C)OC(=O)Nc1cccnc1C(=O)Nc1nccs1`, in data set [1], the IC50 was more than 300000 nM.

On to `CCC(C)CCCCCCCCCCC(=O)O[C@H]1CC[C@H](NC(=O)[C@H](OC)[C@H](O)[C@@H](O)[C@H](O)/C=C/C(C)C)C(=O)N(C)C1` (some centres not stated) [BENGAMIDE O], for which the half-inhibitory concentration (IC50) in [1] is more than 50000 nM.

What is called T/C is the result in the treated group divided by that in the control group, in per cent. With `C=C1C[C@H](C)C[C@@H]2CC=C[C@@H](C/C=C\C(=O)O[C@H]([C@@H](O)/C=C/[C@@H]3CC(C)=CCO3)C[C@@H]3O[C@H]3[C@@H](O)C1)O2` [FIJIANOLIDE B], the values for the T/C with HCT-116 [2] and with HCT-116 [5] were 11% and 80%, respectively. The Activity result with Mus musculus [3] and with Mus musculus [4] was “Non-toxic” in each case. For the same molecule, the IC50 in the data set on KB worked out at 29 nM; in the data set with MDA-MB-435, 2 nM. Further, the CC50 in the data set on MDA-MB-435 worked out at 7 nM.

In the case of `CO[C@@H]1[C@H](OC(=O)/C=C/C=C/C=C/C=C/C(=O)O)CC[C@]2(CO2)[C@H]1[C@@]1(C)O[C@@H]1CC=C(C)C` [FUMAGILLIN], the IC50 in data set [1] was 30 nM; in data set [6], “Not Active”.

What is called GI50 is the concentration at which growth is held to half of that of the control. A high value points to lower sensitivity of the cells. For orientation: MTD means the highest dose tested that stayed within the study's limit of toxicity. `C=C(C)C[C@H](OC)[C@H](O)C(=O)N[C@@H](OC)C1C[C@@H](O)C(C)(C)[C@@H](C[C@H](O)[C@@H](C)[C@@H]2Cc3c(C)c(O)cc(O)c3C(=O)O2)O1` (some centres not stated) [IRCINIASTATIN]: inhibition in the data set with PC-3 was half-maximal at 1 nM (IC50). Besides, the T/C in the data set on HCT-116 [7] was 86%; in the data set with HCT-116 [9], 75%. In addition, the Activity result in the data set with Mus musculus [8] is listed as “Toxic”; in the data set on HCT-116 [10] it was 90%; in the data set on HCT-116 [11], 90%; in the data set with HCT-116 [13], 90%. Growth in the data set on MCF7 was halved (GI50) at 5.2 nM. The MTD in data set [12] amounted to 0.125 mg/kg. Also, the CC50 with MDA-MB-435 was less than 2.5 nM.

Turning to `C=CC/C=C\Cc1csc(C(C)(C)[C@H](O)C/C=C\C(=C)CCNC(=O)OC)n1` [MYCOTHIAZOLE], the Activity in the data set on HCT-116 [14] and with HCT-116 [16] was more than 10 µg/mL throughout. The IC50 in the data set on HCT-116 [15] was found to be 1.5 ng/mL (≈ 3.71 nM). Besides, the maximal tolerated dose (MTD) in [12] came out at 3 mg/kg.

As to `CO[C@@H]1[C@H](OC(=O)NC(=O)CCl)CC[C@]2(CO2)[C@H]1[C@@]1(C)O[C@@H]1CC=C(C)C` [O-CHLOROACETYLCARBAMOYLFUMAGILLOL], the half-maximal inhibitory concentration (IC50) entry in data set [6] is recorded as “Not Active”.

With `CO[C@@H]1C(=O)CC[C@]2(CO2)[C@@]1(O)[C@@]1(C)O[C@@H]1CC=C(C)C` [OVALICIN], in [6], the IC50 result was “Not Active”.
